Data set [1] in a line: Pharmacokinetic assessments in rats. It counts as in vivo, Sprague Dawley rats. The conditions noted are these: for AUC: male, Sprague-Dawley, rat, plasma, po; for metabolites detected in plasma (Cmax at 30 mpk): rats, oral.
For another data set, the system named is Sprague Dawley rats. As to the kind of experiment: Rat stool and urine content, stool form scoring. It counts as in vivo. The settings on record: for Increase in stool water: criterion: 10% increase from control; for Stool water dose-response: oral 0.1–3.0 mg/kg, criterion: Yes. The gist of the method: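 Rats are dosed orally, 3 mg/kg for screening or 0.1, 0.3, 1.0 and 3.0 mg/kg for dose-response, then held in metabolic cages. Urine sodium reduction is measured at 16 h (n = 6 per group; mean ± SEM; one-way ANOVA with Dunnett's test versus vehicle). Stool form is scored 1 (normal) to 5 (watery), and fecal water is given as percent water by weight and percent of control.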

The next data set concerns humans. The settings on record: clinical trials, cited from earlier work.
Data set [2] deals with dialysis patients with hyperphosphatemia. The settings on record: cited from earlier work.
Another data set concerns the target T1, human NHE3 (Homo sapiens, UniProt P48764).
T1 sequence (P48764 26-834): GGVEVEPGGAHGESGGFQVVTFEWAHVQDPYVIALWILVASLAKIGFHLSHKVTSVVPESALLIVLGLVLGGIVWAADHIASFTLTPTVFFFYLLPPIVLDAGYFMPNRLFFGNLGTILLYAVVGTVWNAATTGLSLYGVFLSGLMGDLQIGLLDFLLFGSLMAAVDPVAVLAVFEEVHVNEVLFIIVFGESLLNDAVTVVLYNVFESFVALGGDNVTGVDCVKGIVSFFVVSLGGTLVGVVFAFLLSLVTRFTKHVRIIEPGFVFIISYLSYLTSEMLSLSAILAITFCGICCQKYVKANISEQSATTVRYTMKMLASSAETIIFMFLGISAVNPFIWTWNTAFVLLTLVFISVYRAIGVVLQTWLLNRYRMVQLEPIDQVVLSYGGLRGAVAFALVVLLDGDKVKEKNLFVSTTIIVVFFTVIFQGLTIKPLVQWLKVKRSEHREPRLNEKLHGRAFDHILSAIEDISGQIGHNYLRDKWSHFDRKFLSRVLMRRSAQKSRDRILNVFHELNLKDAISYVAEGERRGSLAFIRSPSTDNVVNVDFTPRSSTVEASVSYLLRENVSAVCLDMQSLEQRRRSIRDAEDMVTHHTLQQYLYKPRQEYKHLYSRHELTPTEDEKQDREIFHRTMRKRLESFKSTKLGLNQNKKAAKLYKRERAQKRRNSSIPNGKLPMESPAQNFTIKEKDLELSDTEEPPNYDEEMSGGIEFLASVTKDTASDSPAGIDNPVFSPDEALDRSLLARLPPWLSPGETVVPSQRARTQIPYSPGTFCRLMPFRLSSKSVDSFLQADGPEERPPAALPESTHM
Briefly: Cell-based human NHE3 inhibition assay. The settings on record: species not stated; data not shown. The method, boiled down:
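Cell deacidification assay in transfected opossum kidney cells overexpressing human or rat NHE3. Test compounds are applied across a dose range, and inhibition of intracellular pH recovery is followed with a pH-sensitive dye. Potency is reported as pIC50 for each species.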

The term AUC denotes the area under the concentration-time curve, a measure of exposure. In turn, `CN1Cc2c(Cl)cc(Cl)cc2C(c2ccc(S(=O)(=O)NCCOCCOCCNC(=O)NCCOCCOCCNS(=O)(=O)c3ccc(C4CN(C)Cc5c(Cl)cc(Cl)cc54)cc3)cc2)C1` (stereo not drawn) [Compound 23] came in with an area under the curve (AUC) in data set [1] (17 mg/kg) of under 8 ng·h/mL.
Regarding `CN1Cc2c(Cl)cc(Cl)cc2C(c2cccc(S(=O)(=O)NCCOCCOCCNC(=O)NCCOCCOCCNS(=O)(=O)c3cccc(C4CN(C)Cc5c(Cl)cc(Cl)cc54)c3)c2)C1` (stereo not drawn) [Compound 22], the area under the curve (AUC) in data set [1] (11 mg/kg) was under 19 ng·h/mL.
As to `CN1Cc2c(Cl)cc(Cl)cc2C(c2cccc(S(N)(=O)=O)c2)C1` (stereo not drawn) [Compound 1], the “pharmacodynamic (PD) effect in PK studies” value in data set [1] (Sprague–Dawley rats) is on record as “absence of a pharmacodynamic (PD) effect”.
`CN1Cc2c(Cl)cc(Cl)cc2C(c2ccc(S(=O)(=O)NCCOCCOCCOCCNC(=O)NCCOCCOCCOCCNS(=O)(=O)c3ccc(C4CN(C)Cc5c(Cl)cc(Cl)cc54)cc3)cc2)C1` (stereo not drawn) [Compound 35] displayed an AUC in data set [1] (5.3 mg/kg) of under 19 ng·h/mL.
In turn, `CN1Cc2c(Cl)cc(Cl)cc2C(c2cccc(S(=O)(=O)NCCOCCOCCNC(=O)c3ccc(C(=O)NCCOCCOCCNS(=O)(=O)c4cccc(C5CN(C)Cc6c(Cl)cc(Cl)cc65)c4)cc3)c2)C1` (stereo not drawn) [Compound 20] came in with an AUC in data set [1] (22 mg/kg) of under 8 ng·h/mL.
For `CN1Cc2c(Cl)cc(Cl)cc2C(c2cccc(S(=O)(=O)NCCOCCOCCOCCNC(=O)CCC(=O)NCCOCCOCCOCCNS(=O)(=O)c3cccc(C4CN(C)Cc5c(Cl)cc(Cl)cc54)c3)c2)C1` (stereo not drawn) [Compound 44], the AUC in data set [1] (28 mg/kg) is under 8 ng·h/mL.
`CN1Cc2c(Cl)cc(Cl)cc2C(c2ccc(S(=O)(=O)NCCOCCOCCNC(=O)c3ccc(C(=O)NCCOCCOCCNS(=O)(=O)c4ccc(C5CN(C)Cc6c(Cl)cc(Cl)cc65)cc4)cc3)cc2)C1` (stereo not drawn) [Compound 21] returned an exposure (AUC) in data set [1] (23 mg/kg) of under 8 ng·h/mL.
Turning to `CN1Cc2c(Cl)cc(Cl)cc2[C@H](c2cccc(S(=O)(=O)NCCOCCOCCNC(=O)NCCCCNC(=O)NCCOCCOCCNS(=O)(=O)c3cccc([C@@H]4CN(C)Cc5c(Cl)cc(Cl)cc54)c3)c2)C1` [Compound 28, tenapanor], in the data set with Sprague Dawley rats, the “Increase in stool water” value is on record as “Yes” and the Stool water dose-response entry is given as “Yes”. The “metabolites detected in plasma (Cmax at 30 mpk)” value in data set [1] is on record as “No metabolites detected”. Further, in the data set on humans (versus the placebo), the stool consistency entry is “softened stool consistency in a dose-dependent manner”; the “stool frequency and weight” value is “increased stool frequency and weight”. In addition, in the data set on humans (humans, below the quantification limit in >95% of all plasma samples), the plasma concentrations is under 0.5 ng/mL. The “plasma samples below the quantification limit (0.5 ng/mL)” value with humans (humans) was over 95%. Besides, the serum phosphorus levels entry in data set [2] is recorded as “lowered serum phosphorus levels”.
`CN1Cc2c(Cl)cc(Cl)cc2C(c2ccc(S(=O)(=O)NCCOCCOCCOCCNC(=O)c3ccc(C(=O)NCCOCCOCCOCCNS(=O)(=O)c4ccc(C5CN(C)Cc6c(Cl)cc(Cl)cc65)cc4)cc3)cc2)C1` (stereo not drawn) [Compound 37] returned an AUC in data set [1] (19 mg/kg) of under 9 ng·h/mL.
`CN1Cc2c(Cl)cc(Cl)cc2[C@H](c2cccc(S(=O)(=O)NCCOCCOCCNC(=O)Nc3ccc(NC(=O)NCCOCCOCCNS(=O)(=O)c4cccc([C@@H]5CN(C)Cc6c(Cl)cc(Cl)cc65)c4)cc3)c2)C1` [Compound 26]: in the data set on Sprague Dawley rats, the “Increase in stool water” value is on record as “Yes” and the Stool water dose-response entry is “Yes”. Besides, in data set [1], the “metabolites detected in plasma (Cmax at 30 mpk)” value is listed as “No metabolites detected”. The “inhibition in the cell assay (maximum reached)” value against human NHE3 is recorded as under 100%.
Molecule `CN1Cc2c(Cl)cc(Cl)cc2C(c2cccc(S(=O)(=O)NCCOCCOCCOCCNC(=O)NCCOCCOCCOCCNS(=O)(=O)c3cccc(C4CN(C)Cc5c(Cl)cc(Cl)cc54)c3)c2)C1` (stereo not drawn) [Compound 38] gave an AUC in data set [1] (1.8 mg/kg) of under 75 ng·h/mL.
